Data taken from ChEMBL document CHEMBL5724801, “EUbOPEN Chemogenomics Library - Multiplex” (2024).
Where “and” joins values, the source holds several entries; their conditions need not be identical. Identical values can stand only once.

test system: Fibroblast; test: Multiplex assay against human fibroblast; format: toxicity, cell-based; settings: 12 h, 1 µM, compound concentration 1 uM
Procedure, shortened: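 Cells were classed with CellPathfinder machine-learning gating, first as Hoechst high-intensity objects or normal cells, then (normal cells) as healthy, pyknosed or fragmented nuclei, and finally (pyknosed cells) as mitotic or apoptotic. Staining of live cells at seeding used Hoechst33342, BioTracker Green Microtubule Cytoskeleton Dye, MitoTracker Red and Annexin V Alexa Fluor 680, with imaging on a CQ1 microscope at 37°C and 5% CO2 after compound addition. Tubulin, mitochondrial-mass and membrane-permeability phenotypes are per cents of healthy-nucleus cells.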

Row | Compound | Population Apoptotic (%) | Population Fragmented Nuclei (%) | Population Healthy Nuclei (%) | Population Hoechst High Intensity Objects (%) | Population Membrane Permeable-Phenotype (%) | Population Mitochondria Different-Phenotype (%) | Population Mitotic Cells (%) | Population Normal (%) | Population Pyknosed Nuclei (%) | Population Tubulin-Different-Phenotype (%)
1 | Oc1c(CN2CCN(c3ccccn3)CC2)cc(Cl)c2cccnc12 | 73% and 57% | 17% and 27% | 68% and 54% | 4% and 5% | 1% and 8% | 0% and 6% | 26% and 42% | 95% and 94% | 14% and 18% | 27% and 43%
2 | Cc1cnc(-c2cc(N3CCN(C(=O)CCS(C)(=O)=O)CC3)ncc2Cl)c(C)c1 | 36% and 31% | 9% and 22% | 71% and 36% | 1% and 9% | 0% and 7% | 7% and 10% | 63% and 68% | 98% and 90% | 19% and 41% | 20% and 50%

same assay, conditions: 12 h, 1 µM, compound concentration 1 uM

Row | Compound | Total Cell Count
3 | Oc1c(CN2CCN(c3ccccn3)CC2)cc(Cl)c2cccnc12 | 168 and 152
4 | Cc1cnc(-c2cc(N3CCN(C(=O)CCS(C)(=O)=O)CC3)ncc2Cl)c(C)c1 | 99 and 85

same assay, conditions: 12 h, 10 µM, compound concentration 10 uM

Row | Compound | Population Apoptotic (%) | Population Fragmented Nuclei (%) | Population Healthy Nuclei (%) | Population Hoechst High Intensity Objects (%) | Population Membrane Permeable-Phenotype (%) | Population Mitochondria Different-Phenotype (%) | Population Mitotic Cells (%) | Population Normal (%) | Population Pyknosed Nuclei (%) | Population Tubulin-Different-Phenotype (%)
5 | Oc1c(CN2CCN(c3ccccn3)CC2)cc(Cl)c2cccnc12 | 41% and 33% | 17% and 25% | 54% and 58% | 5% and 2% | 0% and 2% | 25% and 9% | 58% and 66% | 94% and 97% | 27% and 16% | 67% and 62%
6 | Cc1cnc(-c2cc(N3CCN(C(=O)CCS(C)(=O)=O)CC3)ncc2Cl)c(C)c1 | 40% and 26% | 13% and 21% | 71% and 63% | 4% and 1% | 1% | 2% | 60% and 73% | 95% and 98% | 14% and 15% | 24% and 37%

same assay, conditions: 12 h, 10 µM, compound concentration 10 uM

Row | Compound | Total Cell Count
7 | Oc1c(CN2CCN(c3ccccn3)CC2)cc(Cl)c2cccnc12 | 130 and 131
8 | Cc1cnc(-c2cc(N3CCN(C(=O)CCS(C)(=O)=O)CC3)ncc2Cl)c(C)c1 | 142 and 121

same assay, conditions: 24 h, 1 µM, compound concentration 1 uM

Row | Compound | Population Apoptotic (%) | Population Fragmented Nuclei (%) | Population Healthy Nuclei (%) | Population Hoechst High Intensity Objects (%) | Population Membrane Permeable-Phenotype (%) | Population Mitochondria Different-Phenotype (%) | Population Mitotic Cells (%) | Population Normal (%) | Population Pyknosed Nuclei (%) | Population Tubulin-Different-Phenotype (%)
9 | Oc1c(CN2CCN(c3ccccn3)CC2)cc(Cl)c2cccnc12 | 50% and 45% | 19% and 29% | 67% and 56% | 3% and 5% | 0% and 8% | 3% and 7% | 50% and 55% | 96% and 94% | 13% | 30% and 47%
10 | Cc1cnc(-c2cc(N3CCN(C(=O)CCS(C)(=O)=O)CC3)ncc2Cl)c(C)c1 | 54% and 47% | – | 76% and 38% | 6% and 10% | 2% and 3% | 4% and 0% | 45% and 52% | 93% and 89% | 12% and 25% | 30% and 61%

same assay, conditions: 24 h, 1 µM, compound concentration 1 uM

Row | Compound | Total Cell Count
11 | Oc1c(CN2CCN(c3ccccn3)CC2)cc(Cl)c2cccnc12 | 174 and 153
12 | Cc1cnc(-c2cc(N3CCN(C(=O)CCS(C)(=O)=O)CC3)ncc2Cl)c(C)c1 | 97 and 91

same assay, conditions: 24 h, 10 µM, compound concentration 10 uM

Row | Compound | Population Apoptotic (%) | Population Fragmented Nuclei (%) | Population Healthy Nuclei (%) | Population Hoechst High Intensity Objects (%) | Population Membrane Permeable-Phenotype (%) | Population Mitochondria Different-Phenotype (%) | Population Normal (%) | Population Pyknosed Nuclei (%) | Population Tubulin-Different-Phenotype (%) | Total Cell Count
13 | Oc1c(CN2CCN(c3ccccn3)CC2)cc(Cl)c2cccnc12 | 89% and 56% | 26% and 35% | 46% and 41% | 0% and 2% | 1 | 15% and 11% | 100% and 97% | 27% and 22% | 57% and 68% | 139 and 134
14 | Cc1cnc(-c2cc(N3CCN(C(=O)CCS(C)(=O)=O)CC3)ncc2Cl)c(C)c1 | 46% and 42% | 10% and 19% | 79% and 67% | 0% and 4% | 2 | 6% and 9% | 99% and 95% | 9% and 12% | 28% and 38% | 135 and 116

same assay, conditions: 24 h, 10 µM, compound concentration 10 uM

Row | Compound | Population Mitotic Cells (%)
15 | Cc1cnc(-c2cc(N3CCN(C(=O)CCS(C)(=O)=O)CC3)ncc2Cl)c(C)c1 | 53% and 57%

same assay, conditions: 48 h, 1 µM, compound concentration 1 uM

Row | Compound | Population Apoptotic (%) | Population Fragmented Nuclei (%) | Population Healthy Nuclei (%) | Population Hoechst High Intensity Objects (%) | Population Membrane Permeable-Phenotype (%) | Population Mitochondria Different-Phenotype (%) | Population Mitotic Cells (%) | Population Normal (%) | Population Pyknosed Nuclei (%) | Population Tubulin-Different-Phenotype (%)
16 | Oc1c(CN2CCN(c3ccccn3)CC2)cc(Cl)c2cccnc12 | 54% and 70% | 17% and 25% | 67% and 66% | 5% and 0% | 1% and 4% | 1% and 4% | 45% and 30% | 94% and 99% | 14% and 7% | 35% and 37%
17 | Cc1cnc(-c2cc(N3CCN(C(=O)CCS(C)(=O)=O)CC3)ncc2Cl)c(C)c1 | 69% and 36% | 19% and 40% | 58% and 47% | 2% and 5% | 0% and 12% | 1% and 9% | 30% and 63% | 97% and 94% | 21% and 12% | 33% and 70%

same assay, conditions: 48 h, 1 µM, compound concentration 1 uM

Row | Compound | Total Cell Count
18 | Oc1c(CN2CCN(c3ccccn3)CC2)cc(Cl)c2cccnc12 | 158 and 137
19 | Cc1cnc(-c2cc(N3CCN(C(=O)CCS(C)(=O)=O)CC3)ncc2Cl)c(C)c1 | 109 and 92

same assay, conditions: 48 h, 10 µM, compound concentration 10 uM

Row | Compound | Population Apoptotic (%) | Population Fragmented Nuclei (%) | Population Healthy Nuclei (%) | Population Hoechst High Intensity Objects (%) | Population Membrane Permeable-Phenotype (%) | Population Mitochondria Different-Phenotype (%) | Population Mitotic Cells (%) | Population Normal (%) | Population Pyknosed Nuclei (%) | Population Tubulin-Different-Phenotype (%)
20 | Oc1c(CN2CCN(c3ccccn3)CC2)cc(Cl)c2cccnc12 | 85% and 78% | 31% and 34% | 32% and 41% | 2% | 0% and 1% | 9% and 7% | 14% and 21% | 97% | 35% and 24% | 38% and 65%
21 | Cc1cnc(-c2cc(N3CCN(C(=O)CCS(C)(=O)=O)CC3)ncc2Cl)c(C)c1 | 50% and 75% | 21% and 29% | 69% and 61% | 2% and 3% | 0% and 2% | 7% and 5% | 50% and 25% | 97% and 96% | 8% and 9% | 33%

same assay, conditions: 48 h, 10 µM, compound concentration 10 uM

Row | Compound | Total Cell Count
22 | Oc1c(CN2CCN(c3ccccn3)CC2)cc(Cl)c2cccnc12 | 137
23 | Cc1cnc(-c2cc(N3CCN(C(=O)CCS(C)(=O)=O)CC3)ncc2Cl)c(C)c1 | 141 and 131
